Measurements pooled from the literature.
Protocols differ between the studies behind these lines.
Target: 5-hydroxytryptamine receptor 3A (HTR3A, Homo sapiens, UniProt P46098)
Concentration: 10 µM
Sequence (P46098 24-478, as in one of the studies): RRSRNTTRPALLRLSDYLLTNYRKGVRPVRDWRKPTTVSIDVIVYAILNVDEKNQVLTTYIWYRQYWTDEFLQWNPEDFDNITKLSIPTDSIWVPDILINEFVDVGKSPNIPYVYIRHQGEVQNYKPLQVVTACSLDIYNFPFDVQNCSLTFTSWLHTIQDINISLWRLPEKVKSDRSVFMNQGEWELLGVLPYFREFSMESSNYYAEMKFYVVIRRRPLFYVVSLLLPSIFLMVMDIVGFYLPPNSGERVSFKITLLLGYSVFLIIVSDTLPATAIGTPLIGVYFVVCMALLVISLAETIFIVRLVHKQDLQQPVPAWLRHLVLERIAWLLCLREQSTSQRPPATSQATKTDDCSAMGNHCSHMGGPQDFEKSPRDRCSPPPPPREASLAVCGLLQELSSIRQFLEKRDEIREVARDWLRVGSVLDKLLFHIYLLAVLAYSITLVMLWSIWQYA

SMILES	effect on	technique	inhibition [%]
O=C(NC1C2CCN(CC2)C1Cc1cccnc1)c1cc2ccccc2o1 (stereo not shown)	ligand displacement	radioligand	25
CCN(CC)c1ccc(C2Nc3ccc(C(=O)c4ccccc4)cc3NC3=C2C(=O)CC(C)(C)C3)cc1 (stereo not shown)	ligand displacement	radioligand	-5
CCCNc1nc2ccccc2n1Cc1ccc(Cl)cc1	cell-free assay	–	-1.96
O=C1N=C(N2CCCCN2)S/C1=C\c1ccc(F)cc1O	ligand displacement	radioligand	17
N#Cc1cc(Cn2c(N3CCCC3)nc3ccccc32)ccc1F	cell-free assay	–	-12.4
CC[C@H](CC(=O)O)n1c(=O)c2ncccc2n(Cc2cn(C)c3cc(C)cc(C)c23)c1=O	cell-free assay	–	0.31
COc1cc(NC(C)=O)c(Cl)cc1C(=O)Nc1nccs1	ligand displacement	radioligand	15.9
COc1cc2c3c(c1OC)-c1cc4c(cc1CC3N(CC1CC1)CC2c1ccccc1)OCO4 (stereo not shown)	ligand displacement	radioligand	-13.3
COc1cc(N[C@@H]2CCCC[C@]2(O)C(F)(F)F)ccc1F	cell-free assay	–	11.6
O=C(c1ccc(Cl)cc1)N(Cc1ccccc1)C1CCCCC1	ligand displacement	radioligand	1.9
